“And” between values parts separate entries of the source, which are not always exact repeats. Identical values can stand only once.
Columns and labels:
[1] = biological target: T1, D(2) dopamine receptor (Rattus norvegicus, UniProt P61169); assay: Binding affinity was determined by measuring the ability to displace [125I]N-(p-aminophenethyl)-spiroperidol from Dopamine receptor D2 in rat caudate (in vitro)
Procedure, shortened: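 Homogenized rat caudate was the tissue, and [¹²⁵I]-N-(p-aminophenethyl)spiroperidol was the radioligand displaced. Values are means with the SEM range.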

[2] = biological target: T1, D(2) dopamine receptor; assay: Formation of cAMP on Dopamine receptor D2 in vitro in rat intermediate lobe; format: functional
[3] = biological target: D(1A) dopamine receptor (Rattus norvegicus, UniProt P18901); assay: Binding affinity was determined by measuring the ability to displace [125I]SCH-23982 from Dopamine receptor D1 in rat caudate (in vitro)
Chain of D(1A) dopamine receptor (P18901 whole entry): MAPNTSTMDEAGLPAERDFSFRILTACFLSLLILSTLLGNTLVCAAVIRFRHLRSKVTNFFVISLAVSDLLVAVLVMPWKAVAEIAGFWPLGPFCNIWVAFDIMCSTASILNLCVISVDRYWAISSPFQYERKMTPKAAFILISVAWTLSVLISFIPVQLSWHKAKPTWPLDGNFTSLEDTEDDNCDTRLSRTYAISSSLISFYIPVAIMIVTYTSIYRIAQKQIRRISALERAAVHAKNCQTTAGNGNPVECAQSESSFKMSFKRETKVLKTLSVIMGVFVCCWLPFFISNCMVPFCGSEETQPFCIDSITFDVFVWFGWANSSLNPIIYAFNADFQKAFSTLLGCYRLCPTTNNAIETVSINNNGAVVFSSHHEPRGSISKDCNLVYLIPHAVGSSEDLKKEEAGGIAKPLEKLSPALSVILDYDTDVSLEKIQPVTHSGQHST
Procedure, shortened: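 Homogenized rat caudate was used as the tissue source. [¹²⁵I]SCH23982 was the displaced radioligand, and affinity was expressed as Ki. Values are means with the SEM range.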

[4] = biological target: D(2) dopamine receptor (Rattus norvegicus) (UniProt P61169); assay: Percent intrinsic activity was determined by measuring the formation of cAMP on Dopamine receptor D2 in vitro in rat intermediate lobe; format: functional
Chain of D(2) dopamine receptor (Rattus norvegicus) (P61169 whole entry): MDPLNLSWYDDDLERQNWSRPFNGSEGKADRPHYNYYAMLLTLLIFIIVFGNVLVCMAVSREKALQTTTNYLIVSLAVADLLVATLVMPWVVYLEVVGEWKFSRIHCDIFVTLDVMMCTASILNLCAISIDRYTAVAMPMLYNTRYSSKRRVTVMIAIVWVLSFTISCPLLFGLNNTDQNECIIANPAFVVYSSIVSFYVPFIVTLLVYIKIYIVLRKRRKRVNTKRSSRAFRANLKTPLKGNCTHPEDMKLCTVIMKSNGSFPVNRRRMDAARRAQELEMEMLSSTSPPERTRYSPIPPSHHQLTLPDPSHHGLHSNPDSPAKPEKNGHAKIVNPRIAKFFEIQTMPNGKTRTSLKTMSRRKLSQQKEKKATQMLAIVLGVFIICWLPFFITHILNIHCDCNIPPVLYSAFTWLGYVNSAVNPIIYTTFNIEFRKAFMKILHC

T1 sequence (P61169 whole entry): as above

NCC1OCCc2c1ccc(O)c2O (stereo not given) [listing 1 of 3 here]
Ki [1]: 4610 nM | EC50 [2]: 2850 nM | Ki [3]: 1030 nM

NCC1OCCc2c1ccc(O)c2O (stereo not given) [listing 2 of 3 here]
Ki [1]: 4610 nM | EC50 [2]: 2850 nM | Ki [3]: 1030 nM

NCC1OCCc2c1ccc(O)c2O (stereo not given) [listing 3 of 3 here]
IA [4]: 96%

NC[C@@H]1O[C@H](c2ccccc2)Cc2c1ccc(O)c2O (stereo in doubt; form 2) [listing 1 of 2 here]
IA [4]: 98% and 101%

NC[C@@H]1O[C@H](c2ccccc2)Cc2c1ccc(O)c2O (stereo in doubt; form 1) [listing 1 of 2 here]
IA [4]: 101% and 98%

NC[C@@H]1O[C@H](c2ccccc2)Cc2c1ccc(O)c2O (stereo in doubt; form 1) [listing 2 of 2 here]
Ki [1]: 776 nM and 807 nM | EC50 [2]: 3910 nM and 10200 nM

NC[C@H]1O[C@@H](c2ccccc2)Cc2c1ccc(O)c2O
Ki [1]: > 10000 nM | EC50 [2]: > 10000 nM

NC[C@@H]1O[C@H](c2ccccc2)Cc2c1ccc(O)c2O (stereo in doubt; form 2) [listing 2 of 2 here]
Ki [1]: 807 nM and 776 nM | EC50 [2]: 10200 nM and 3910 nM

Reference: ChEMBL document CHEMBL1125128, “(1R,3S)-1-(aminomethyl)-3,4-dihydro-5,6-dihydroxy-3-phenyl-1H-2-benzopyran: a potent and selective D1 agonist” (J Med Chem, 1990)
